Compound activity from PubChem.
NR2E3 ag-1 – NR2E3 (human) agonism. GST-NR2E3/biotin-RetCOR TR-FRET, 1536-well. inhibition of corepressor binding, % at 4.78 µM. 320,000 tested, 0.12% active;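 active = percent inhibition above the cutoff of mean plus 3 SD of all tested compounds, set per screening campaign, cut at about 20% in these data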;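 also: 0% = DMSO wells and 100% = biotin wells as full block of FRET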
Target sequence (Q9Y5X4 whole entry, looked up): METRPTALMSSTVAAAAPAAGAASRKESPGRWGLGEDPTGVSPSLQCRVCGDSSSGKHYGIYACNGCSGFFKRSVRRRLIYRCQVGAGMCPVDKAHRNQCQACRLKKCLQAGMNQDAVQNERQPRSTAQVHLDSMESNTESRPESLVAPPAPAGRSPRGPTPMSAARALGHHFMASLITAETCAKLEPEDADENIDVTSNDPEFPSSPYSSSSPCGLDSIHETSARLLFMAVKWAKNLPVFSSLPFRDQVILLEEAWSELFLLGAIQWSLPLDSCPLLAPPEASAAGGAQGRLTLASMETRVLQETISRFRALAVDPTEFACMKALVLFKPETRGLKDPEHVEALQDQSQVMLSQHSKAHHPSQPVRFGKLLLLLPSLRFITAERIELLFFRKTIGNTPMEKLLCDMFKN
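Format: 1536-well format; test system: GST-NR2E3 and biotin-RetCOR proteins; read-out basis: percent inhibition of TR-FRET ratio; timing: 5 h incubation at 4 °C; detection: time-resolved FRET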
NR2E3 ag-2 – agonists of human NR2E3 nuclear receptor; Q9Y5X4; CHO-S Gal4-NCOR/VP16-NR2E3 two-hybrid, luciferase; inhibition of corepressor binding, % at 3.98 µM; 360,000 tested, 0.35% active; AID 602229;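 active = inhibition above the mean of all tested compounds plus 3 SD, cut at about 70% in these data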;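 also: 0% = DMSO with NR2E3 transfected cells and 100% = cells lacking NR2E3 construct; higher means lower luciferase signal from less NR2E3 corepressor binding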
PP1 inh – blocks human PP1-alpha phosphatase, a PP5 counter-screen; AID 2235; inhibition, % at 6.7 µM; P62136; purified PP1alpha, OMFP fluorescence; 320,000 tested, 0.9% active;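 active = inhibition above the mean inhibition of all tested compounds plus 3 SD, computed separately for each screening campaign, cut at about 15% in these data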
PP5 inh – inhibitors of human protein phosphatase 5 (PP5). inhibition, % at 6.7 µM. 320,000 tested, 0.18% active. P53041. purified PP5c, OMFP substrate fluorescence;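 active = inhibition above the campaign's mean inhibition across all tested compounds plus 3 SD, cut at about 9.5% in these data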;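 also: 0% = DMSO only and 100% = 100 µM cantharidin control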
PP5 conf – PP5 (human) inhibition, confirmation. Purified PP5, fluorogenic phosphatase substrate, fluorescence. shares compounds with PP5 inh. inhibition, % at 6.7 µM. AID 2331. 460 tested, 22% active; in the data active = inhibition above about 9.5%
PP1 counter 3x – PP1 phosphatase inhibition, counter-screen for PP5 inhibitors | 460 tested, 4% active | AID 2355 | shares compounds with PP5 inh | inhibition, % at 6.7 µM | PP1 enzyme, fluorescent phosphatase substrate; in the data active = inhibition above about 16%
NR2E3 ag confirm – confirmation of human NR2E3 nuclear receptor agonists; AID 2379; 360 tested, 39% active; activation (reported as inhibition), % at 3.98 µM; cell-free NR2E3 corepressor release, TR-FRET, 5 h; shares compounds with NR2E3 ag-1; in the data active = activation above about 20%
PPARg-NCOR2 ag – PPARg-NCOR2 interaction agonism, NR2E3 counter-screen; shares compounds with NR2E3 ag-1; TR-FRET PPARg-NCOR2 coregulator interaction, biochemical; inhibition, % at 3.98 µM; 360 tested, 45% active; in the data active = inhibition above about 20%;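 also: 0% = DMSO vehicle and 100% = wells without protein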
Active calls of the source: *; · = no result shown. Only some compounds are listed: those with a hit (about 1.3% of all), similar ones and a draw of the others.

SMILES | NR2E3 ag-1 | NR2E3 ag-2 | PP1 inh | PP5 inh | others
O=C(c1ccc(N2CC3CC(C2)c2cccc(=O)n2C3)c([N+](=O)[O-])c1)N1CCCCC1 (stereo unspecified) | 4.2 | -19.1 | 3.7 | 2.4
CC(C)(C)C(=O)O[C@H]1CC[C@@]2(C)C(=CC(=O)C3C2CC[C@]2(C)C(=O)[C@@H](F)CC32)C1 (stereo partly specified) | · | 12.2 | · | ·
CC(=O)c1ccc2c(c1)C1C(Cl)C(Sc3ccccc3[N+](=O)[O-])CC1C(c1ccccc1[N+](=O)[O-])N2 (stereo unspecified) | -6.3 | -2.0 | 16.2* | 2.4
O=C1NC(=O)C(CCc2ccncc2)(CCc2ccncc2)C(=O)N1Cc1ccc(F)cc1 | 5.5 | -9.4 | -0.9 | 1.5
CN1CC[C@@]2(C)c3cc(O)ccc3N(C)C2O1 (stereo partly specified) | 6.0 | -5.5 | 3.3 | 13.7* | PP5 conf=25.7*;PP1 counter 3x=5.1
CC(C)CNC(=O)c1c(N)n(Cc2ccc3c(c2)OCO3)c2nc3ccccc3nc12 | 7.5 | -34.4 | 7.0 | 12.4* | PP5 conf=21.4*;PP1 counter 3x=2.8
COC(=O)C1=C(C)NC(=S)NC1c1ccc(N(CCCl)CCCl)cc1Cl (stereo unspecified) | · | -17.6 | · | ·
COC(=O)C1=C(c2ccc(-c3ccccc3)c(F)c2)C[C@@H]2CC[C@H]1N2C(=O)N1CCCCC1 | 2.2 | 36.9 | 4.2 | 4.4
Oc1c(Br)cc(Br)cc1Br | 0.9 | 6.8 | -1.7 | -2.4
CC(C)OCCCNC(=O)c1c(N)n(Cc2cccs2)c2nc3ccccc3nc12 | 11.2 | -20.4 | 2.2 | 11.7* | PP5 conf=14.7*;PP1 counter 3x=9.3
Nc1ccc(CC(N)c2csc(Nc3ncccn3)n2)cc1 (stereo unspecified) | · | -33.3 | · | ·
CCC(C)/C=C(C)/C=C/C1=CC2=C(Cl)C(=O)C(C)(OC(C)=O)C(=O)C2=CO1 (stereo unspecified) | 5.6 | -26.8 | 0.6 | 12.2* | PP5 conf=7.4;PP1 counter 3x=6.2
COCCNC(=O)c1c(N)n(CCC(C)C)c2nc3ccccc3nc12 | 9.6 | -11.3 | 6.1 | 10.5* | PP5 conf=22.9*;PP1 counter 3x=3.2
COc1ccc(Cn2c(N)c(C(=O)NCc3ccco3)c3nc4ccccc4nc32)cc1OC | 6.6 | -3.2 | 6.6 | 11.7* | PP5 conf=44.3*;PP1 counter 3x=10.0
CN(C)Cc1ccccc1OC(=O)N(C)C | 4.4 | -10.8 | -2.8 | -0.7
Cc1cccc(OP(=O)(NCc2ccccc2)Oc2cccc(C)c2)c1 | -2.6 | -6.4 | 3.4 | 4.5
CCCCCCC(C)(C)c1ccc([C@@H]2C[C@H](O)CC[C@H]2CCCO)c(O)c1 | 4.4 | -4.3 | -0.5 | 10.4* | PP5 conf=3.6;PP1 counter 3x=4.5
CNC(C)(C)Cc1ccccc1 | 2.4 | -11.1 | -1.2 | 1.3
CCOc1cc(C2C(C#N)=C(N)Oc3c2c(=O)oc2ccccc32)ccc1OC(=O)c1cccs1 (stereo unspecified) | 1.3 | -31.3 | 6.3 | 0.8
CNc1ccc2oc(C[C@H]3O[C@@]4(CC[C@H]3C)O[C@H]([C@H](C)C(=O)c3ccc[nH]3)[C@H](C)C[C@H]4C)nc2c1C(=O)O | 0.4 | 3.9 | 16.7* | 4.6
O=C(c1cc2cc(F)ccc2[nH]1)N1CCC2(CC1)OCCO2 | 1.9 | -13.2 | 16.7* | -0.5
C[C@H]1CCC/C=C/C2C[C@H](O)CC2[C@H](O)/C=C/C(=O)O1 (stereo partly specified) | -0.5 | 95.9* | -1.4 | -0.1
COC(=O)C1=C(c2ccc(OC(F)(F)F)cc2)C[C@@H]2CC[C@H]1N2C(=O)NCCOc1ccccc1Cl | 0.9 | 24.5 | 8.9 | 11.1* | PP5 conf=6.3;PP1 counter 3x=4.2
CCCC/C(C)=C/[C@@H](NP(=O)(c1ccccc1)c1ccccc1)c1ccccc1 | 1.0 | 20.0 | 15.6* | 7.7
COCCCNC(=O)c1c(N)n(Cc2ccco2)c2nc3ccccc3nc12 | -2.6 | -22.5 | -2.4 | -0.3
SMILES | NR2E3 ag-1 | NR2E3 ag-2 | PP1 inh | PP5 inh | others
CC1(C)C(C(=O)N2CCN(c3ccc(Cl)cc3)CC2)C1(C)C | -2.7 | -6.2 | 2.7 | 0.5
Cc1csc(=N)n1Cc1ccccc1 | -0.7 | 8.8 | -3.2 | 1.4
CCOC(=O)c1c(NS(=O)(=O)c2ccccc2)n(CCCOC)c2nc3ccccc3nc12 | 38.4* | 2.8 | 2.0 | 10.7* | PP5 conf=9.9*;PP1 counter 3x=-0.5;NR2E3 ag confirm=1.3;PPARg-NCOR2 ag=-8.9
COC(=O)C1=C(c2ccc(OC(F)(F)F)cc2)C[C@@H]2CC[C@H]1N2C(=O)N1CCC(O)CC1 | 2.6 | -0.3 | -3.4 | 2.0
COC(=O)C1=C(c2ccc(F)cc2OCc2ccccc2)C[C@@H]2CC[C@H]1N2C(=O)NC1Cc2ccccc2C1 | 0.5 | 3.2 | 17.4* | 0.0
CN1/C(=C\C=C\C2=[N+](C)c3ccc4ccccc4c3C2(C)C)C(C)(C)c2ccccc21 | -4.0 | · | 36.3* | 12.0*
Clc1ccc(CO/N=C(\Cn2ccnc2)c2ccc(Cl)cc2Cl)c(Cl)c1 | 1.7 | · | 32.9* | 3.9
COC(=O)C1=C(c2ccc(C(C)=O)cc2)C[C@@H]2CC[C@H]1N2C(=O)NCCCOC(C)C | 0.9 | 0.8 | -3.2 | 2.0
COC(=O)C1=C(c2ccccc2OCc2ccccc2)C[C@@H]2CC[C@H]1N2C(=O)NCc1ccc(C(C)(C)C)cc1 | 3.4 | -7.5 | 17.0* | 3.6
CN1CCC2(O)OCCCC2C1 (stereo unspecified) | -1.9 | -11.0 | -0.1 | -1.8
CCn1nc(-c2ccccc2)nc2c(=O)n(C)c(=O)nc1-2 | 41.3* | 88.5* | 38.6* | 4.4
COC(=O)C1=C(c2ccccc2OCc2ccccc2)C[C@@H]2CC[C@H]1N2C(=O)NCc1ccc(F)cc1 | 2.3 | 16.3 | 8.1 | 2.6
CCCC[C@@H](C)C[C@@H](C)C(=O)N(C)[C@@H](CC(C)C)C(=O)N[C@H](C(=O)N(C)[C@H](C(=O)N1C[C@@H](O)C[C@H]1C(=O)N1C(=O)C=C[C@@H]1C)C(C)C)C(C)OC(C)=O (stereo partly specified) | · | 81.8* | · | ·
COC(=O)C1=C(c2ccc(OC(F)(F)F)cc2)C[C@@H]2CC[C@H]1N2C(=O)NCCOc1ccccc1 | -1.3 | 9.9 | 3.2 | 8.1
CC(=O)OC1CCC2(/C=N/O)C(=CCC3C4CCC(=O)C4(C)CCC32)C1 (stereo unspecified) | 1.8 | -20.4 | -1.5 | -2.6
